Tested on: Fibroblast
Experiment: Multiplex assay against human fibroblast
Format: toxicity, cell-based
How it was run: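 Cells were classed with CellPathfinder machine-learning gating, first as Hoechst high-intensity objects or normal cells, then (normal cells) as healthy, pyknosed or fragmented nuclei, and finally (pyknosed cells) as mitotic or apoptotic. Staining of live cells at seeding used Hoechst33342, BioTracker Green Microtubule Cytoskeleton Dye, MitoTracker Red and Annexin V Alexa Fluor 680, with imaging on a CQ1 microscope at 37°C and 5% CO2 after compound addition. Tubulin, mitochondrial-mass and membrane-permeability phenotypes are per cents of healthy-nucleus cells.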

[1] = 12 h, 1 µM, compound concentration 1 uM, replicate 1
[2] = 12 h, 1 µM, compound concentration 1 uM, replicate 2
[3] = 12 h, 10 µM, compound concentration 10 uM, replicate 1
[4] = 12 h, 10 µM, compound concentration 10 uM, replicate 2
[5] = 24 h, 1 µM, compound concentration 1 uM, replicate 1
[6] = 24 h, 1 µM, compound concentration 1 uM, replicate 2
[7] = 24 h, 10 µM, compound concentration 10 uM, replicate 1
[8] = 24 h, 10 µM, compound concentration 10 uM, replicate 2
[9] = 48 h, 1 µM, compound concentration 1 uM, replicate 1
[10] = 48 h, 1 µM, compound concentration 1 uM, replicate 2
[11] = 48 h, 10 µM, compound concentration 10 uM, replicate 1
[12] = 48 h, 10 µM, compound concentration 10 uM, replicate 2

In the case of `CCCCC[C@H](O)/C=C/[C@H]1[C@H](O)CC(=O)[C@@H]1CCCCCCC(=O)O` [ALPROSTADIL], the “Population Apoptotic (%)” value [1] is reported as 61%, the “Population Fragmented Nuclei (%)” value [1] is reported as 16% and the “Population Healthy Nuclei (%)” value [1] is reported as 71%. For the same compound, the “Population Hoechst High Intensity Objects (%)” value [1] was 0%, the “Population Membrane Permeable-Phenotype (%)” value [1] was 0% and the “Population Mitochondria Different-Phenotype (%)” value [1] was 1%. The “Population Mitotic Cells (%)” value [1] was 38%, the “Population Normal (%)” value [1] was 99% and the “Population Pyknosed Nuclei (%)” value [1] was 12%. The “Population Tubulin-Different-Phenotype (%)” value [1] was 12%, the “Total Cell Count” value [1] was 150 and the “Population Apoptotic (%)” value [2] was 43%. For the same compound, the “Population Fragmented Nuclei (%)” value [2] was 23%, the “Population Healthy Nuclei (%)” value [2] was 57% and the “Population Hoechst High Intensity Objects (%)” value [2] was 4%. The “Population Membrane Permeable-Phenotype (%)” value [2] was 10%, the “Population Mitochondria Different-Phenotype (%)” value [2] was 2% and the “Population Mitotic Cells (%)” value [2] was 56%. For the same compound, the “Population Normal (%)” value [2] was 95%, the “Population Pyknosed Nuclei (%)” value [2] was 18% and the “Population Tubulin-Different-Phenotype (%)” value [2] was 38%. The “Total Cell Count” value [2] was 169, the “Population Apoptotic (%)” value [3] was 36% and the “Population Fragmented Nuclei (%)” value [3] was 7%. For the same compound, the “Population Healthy Nuclei (%)” value [3] was 75%, the “Population Hoechst High Intensity Objects (%)” value [3] was 5% and the “Population Membrane Permeable-Phenotype (%)” value [3] was 2%. For the same compound, the “Population Mitochondria Different-Phenotype (%)” value [3] was 4%, the “Population Mitotic Cells (%)” value [3] was 63% and the “Population Normal (%)” value [3] was 94%. The “Population Pyknosed Nuclei (%)” value [3] was 17%, the “Population Tubulin-Different-Phenotype (%)” value [3] was 26% and the “Total Cell Count” value [3] was 136. For the same compound, the “Population Apoptotic (%)” value [4] was 34%, the “Population Fragmented Nuclei (%)” value [4] was 25% and the “Population Healthy Nuclei (%)” value [4] was 43%. For the same compound, the “Population Hoechst High Intensity Objects (%)” value [4] was 16%, the “Population Membrane Permeable-Phenotype (%)” value [4] was 11% and the “Population Mitochondria Different-Phenotype (%)” value [4] was 1%. For the same compound, the “Population Mitotic Cells (%)” value [4] was 65%, the “Population Normal (%)” value [4] was 83% and the “Population Pyknosed Nuclei (%)” value [4] was 31%. For the same compound, the “Population Tubulin-Different-Phenotype (%)” value [4] was 45%, the “Total Cell Count” value [4] was 146 and the “Population Apoptotic (%)” value [5] was 25%. The “Population Fragmented Nuclei (%)” value [5] was 15%, the “Population Healthy Nuclei (%)” value [5] was 73% and the “Population Hoechst High Intensity Objects (%)” value [5] was 0%. For the same compound, the “Population Membrane Permeable-Phenotype (%)” value [5] was 0%, the “Population Mitochondria Different-Phenotype (%)” value [5] was 1% and the “Population Mitotic Cells (%)” value [5] was 75%. The “Population Normal (%)” value [5] was 99%, the “Population Pyknosed Nuclei (%)” value [5] was 10% and the “Population Tubulin-Different-Phenotype (%)” value [5] was 15%. The “Total Cell Count” value [5] was 147, the “Population Apoptotic (%)” value [6] was 43% and the “Population Fragmented Nuclei (%)” value [6] was 22%. For the same compound, the “Population Healthy Nuclei (%)” value [6] was 53%, the “Population Hoechst High Intensity Objects (%)” value [6] was 2% and the “Population Membrane Permeable-Phenotype (%)” value [6] was 8%. The “Population Mitochondria Different-Phenotype (%)” value [6] was 8%, the “Population Mitotic Cells (%)” value [6] was 56% and the “Population Normal (%)” value [6] was 97%. The “Population Pyknosed Nuclei (%)” value [6] was 24%, the “Population Tubulin-Different-Phenotype (%)” value [6] was 40% and the “Total Cell Count” value [6] was 165. For the same compound, the “Population Apoptotic (%)” value [7] was 63%, the “Population Fragmented Nuclei (%)” value [7] was 14% and the “Population Healthy Nuclei (%)” value [7] was 69%. For the same compound, the “Population Hoechst High Intensity Objects (%)” value [7] was 2%, the “Population Membrane Permeable-Phenotype (%)” value [7] was 0% and the “Population Mitochondria Different-Phenotype (%)” value [7] was 2%. The “Population Mitotic Cells (%)” value [7] was 36%, the “Population Normal (%)” value [7] was 97% and the “Population Pyknosed Nuclei (%)” value [7] was 15%. The “Population Tubulin-Different-Phenotype (%)” value [7] was 19%, the “Total Cell Count” value [7] was 147 and the “Population Apoptotic (%)” value [8] was 30%. For the same compound, the “Population Fragmented Nuclei (%)” value [8] was 27%, the “Population Healthy Nuclei (%)” value [8] was 45% and the “Population Hoechst High Intensity Objects (%)” value [8] was 13%. For the same compound, the “Population Membrane Permeable-Phenotype (%)” value [8] was 16%, the “Population Mitochondria Different-Phenotype (%)” value [8] was 3% and the “Population Mitotic Cells (%)” value [8] was 69%. The “Population Normal (%)” value [8] was 86%, the “Population Pyknosed Nuclei (%)” value [8] was 26% and the “Population Tubulin-Different-Phenotype (%)” value [8] was 59%. The “Total Cell Count” value [8] was 157, the “Population Apoptotic (%)” value [9] was 32% and the “Population Fragmented Nuclei (%)” value [9] was 18%. The “Population Healthy Nuclei (%)” value [9] was 62%, the “Population Hoechst High Intensity Objects (%)” value [9] was 1% and the “Population Membrane Permeable-Phenotype (%)” value [9] was 1%. The “Population Mitochondria Different-Phenotype (%)” value [9] was 4%, the “Population Mitotic Cells (%)” value [9] was 67% and the “Population Normal (%)” value [9] was 98%. The “Population Pyknosed Nuclei (%)” value [9] was 18%, the “Population Tubulin-Different-Phenotype (%)” value [9] was 30% and the “Total Cell Count” value [9] was 152. For the same compound, the “Population Apoptotic (%)” value [10] was 55%, the “Population Fragmented Nuclei (%)” value [10] was 26% and the “Population Healthy Nuclei (%)” value [10] was 51%. For the same compound, the “Population Hoechst High Intensity Objects (%)” value [10] was 3%, the “Population Membrane Permeable-Phenotype (%)” value [10] was 6% and the “Population Mitochondria Different-Phenotype (%)” value [10] was 8%. The “Population Mitotic Cells (%)” value [10] was 44%, the “Population Normal (%)” value [10] was 96% and the “Population Pyknosed Nuclei (%)” value [10] was 21%. The “Population Tubulin-Different-Phenotype (%)” value [10] was 44%, the “Total Cell Count” value [10] was 162 and the “Population Apoptotic (%)” value [11] was 62%. For the same compound, the “Population Fragmented Nuclei (%)” value [11] was 11%, the “Population Healthy Nuclei (%)” value [11] was 62% and the “Population Hoechst High Intensity Objects (%)” value [11] was 2%. For the same compound, the “Population Membrane Permeable-Phenotype (%)” value [11] was 1%, the “Population Mitochondria Different-Phenotype (%)” value [11] was 7% and the “Population Mitotic Cells (%)” value [11] was 37%. For the same compound, the “Population Normal (%)” value [11] was 97%, the “Population Pyknosed Nuclei (%)” value [11] was 26% and the “Population Tubulin-Different-Phenotype (%)” value [11] was 34%. The “Total Cell Count” value [11] was 144, the “Population Apoptotic (%)” value [12] was 48% and the “Population Fragmented Nuclei (%)” value [12] was 33%. The “Population Healthy Nuclei (%)” value [12] was 44%, the “Population Hoechst High Intensity Objects (%)” value [12] was 16% and the “Population Membrane Permeable-Phenotype (%)” value [12] was 13%. For the same compound, the “Population Mitotic Cells (%)” value [12] was 51%, the “Population Normal (%)” value [12] was 83% and the “Population Pyknosed Nuclei (%)” value [12] was 22%. For the same compound, the “Population Tubulin-Different-Phenotype (%)” value [12] was 60%.

— ChEMBL document CHEMBL5058577, “EUbOPEN Chemogenomics Library 2 (Multiplex)” (2022)
